Two molecules from ChEMBL document CHEMBL1149678, “Synthesis and structure-activity relationship of RXR antagonists based on the diazepinylbenzoic acid structure” (Bioorg Med Chem Lett, 2007) can be followed below.

Molecules are shown by their SMILES.

A short description of data set [1]: Bioavailability in rat at 1 mg/kg, iv and 3 mg/kg, po. As to conditions: in vivo. In kind it is ADME, organism-based. A digest of the protocol:
(§1)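 Rats given the compound as a 1 mg/kg intravenous bolus or 3 mg/kg perorally as a suspension. Blood was sampled at various time points up to 24 h, and parent compound levels were measured by LC/MS. Clearance, terminal half-life and steady-state volume of distribution come from the iv profile, Cmax and tmax from the po profile, and bioavailability from comparing iv and po dosing.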

The nature of data set [2]: Terminal elimination half life in rat at 1 mg/kg, iv. Conditions: in vivo. The class given is ADME, organism-based. On the set-up: dose 1 mg/kg, route intravenous. The method, boiled down:
as §1

Data set [3] has as its target T1, Retinoic acid receptor RXR-alpha (Homo sapiens, UniProt P19793).
T1 sequence (P19793 whole entry): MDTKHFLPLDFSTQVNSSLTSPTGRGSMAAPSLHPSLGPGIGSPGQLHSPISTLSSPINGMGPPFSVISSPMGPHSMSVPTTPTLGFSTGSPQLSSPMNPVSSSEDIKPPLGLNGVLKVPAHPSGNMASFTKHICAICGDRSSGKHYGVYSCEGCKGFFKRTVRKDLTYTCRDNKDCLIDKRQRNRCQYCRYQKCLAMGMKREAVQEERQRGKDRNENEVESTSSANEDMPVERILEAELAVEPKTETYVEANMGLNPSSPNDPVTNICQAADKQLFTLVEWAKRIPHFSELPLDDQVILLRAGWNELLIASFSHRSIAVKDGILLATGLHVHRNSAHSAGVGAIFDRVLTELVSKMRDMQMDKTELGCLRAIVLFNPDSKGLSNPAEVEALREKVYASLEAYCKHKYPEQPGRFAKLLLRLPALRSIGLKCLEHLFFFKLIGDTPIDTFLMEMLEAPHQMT
As to the kind of experiment: Antagonist activity at human RXRalpha expressed in […] cells assessed as inhibition of LG-100268-induced transactivation. The class given is functional, cell-based, HEK293.

Data set [4] in a line: Volume of distribution at steady state in rat at 1 mg/kg, iv. In kind it is ADME, organism-based. Also noted: dose 1 mg/kg, route intravenous. As to conditions: in vivo, read-out: Vdss. The method, boiled down:
as §1

Data set [5] in a line: Tmax in rat at 3 mg/kg, po. The class given is ADME, organism-based. Also noted: dose 3 mg/kg, route oral. Conditions: in vivo. A digest of the protocol: as §1
A short description of data set [6]: Cmax in rat at 3 mg/kg, po. As to conditions: in vivo. In kind it is ADME, organism-based. On the set-up: dose 3 mg/kg, route oral. A digest of the protocol:
as §1

Data set [7] is described as follows: Plasma clearance in rat at 1 mg/kg, iv. The class given is ADME, organism-based. Also noted: dose 1 mg/kg, route intravenous. A digest of the protocol:
as §1

Data set [8] concerns the target T1, Retinoic acid receptor RXR-alpha. As to the kind of experiment: Antagonist activity at human RXRalpha expressed in […] cells assessed as inhibition of 9-cis-retinoic acid-induced transactivation. The class given is functional, cell-based, HEK293.

`CCCN1c2ccc(NS(=O)(=O)c3cccc(C(F)(F)F)c3)cc2N=C(c2ccc(C(=O)O)cc2)c2cc3c(cc21)C(C)(C)CCC3(C)C` gave a bioavailability in data set [1] of 21%. Besides, the half-life in data set [2] was 1.8 h. Also, the IC50 in data set [3] was 190 nM; in data set [8], 76 nM. For the same molecule, in data set [4], the Vd worked out at 1.1 L/kg. Also, the time of peak concentration (Tmax) in data set [5] was 4 h. In addition, in data set [6], the peak concentration (Cmax) was 519 nM. In addition, in data set [7], the clearance was 6.67 mL/min/kg.
In data set [1], `CCN1c2ccc(NS(=O)(=O)c3cccc(C(F)(F)F)c3)cc2N=C(c2ccc(C(=O)O)cc2)c2cc3c(cc21)C(C)(C)CCC3(C)C` showed a bioavailability of 36%. This molecule had a half-life in data set [2] of 2.1 h. The concentration for half-maximal inhibition (IC50) turned out to be 160 nM in data set [3] and 95 nM in data set [8]. For the same molecule, in data set [4], the Vd came to 1.2 L/kg. For the same molecule, the Tmax in data set [5] turned out to be 4.7 h. In addition, the peak level in data set [6] (Cmax) was 468 nM. Also, the clearance in data set [7] is 8.33 mL/min/kg.

By bioavailability is commonly meant dose-corrected exposure relative to a reference, in per cent. By half-life is commonly meant the time needed for the level to fall by half in the phase considered. As usually defined, the IC50 is the point on the concentration scale where inhibition reaches its midpoint. In general, Tmax refers to the time from dosing to the highest level. Usually Cmax stands for the maximum level reached in the sampled fluid or tissue. What is called clearance is a measure of how efficiently the substance is removed, as volume per time. Lower therefore signals inefficient removal.
